# Compounds with a hit are over-represented: about 3.5% of the library has one in this group of screens.
# MrgX1 antagonist – blocks BAM8-22 activation of human MrgX1 receptor. MRGX1-HEK293 calcium flux, Fluo-4, BAM8-22 antagonism; hits give low values. B-score at 10 µM. 310,000 compounds, 1.3% hits. AID 588676;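 active means calcium-response B-score plate-corrected more than 3 library SD below zero, starting fluorescence within 5 deviations, no agonist response on first addition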;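 further: peak minus trough fluorescence over baseline after final BAM8-22 challenge near maximal dose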
# Target sequence (Q96LB2 whole entry, looked up): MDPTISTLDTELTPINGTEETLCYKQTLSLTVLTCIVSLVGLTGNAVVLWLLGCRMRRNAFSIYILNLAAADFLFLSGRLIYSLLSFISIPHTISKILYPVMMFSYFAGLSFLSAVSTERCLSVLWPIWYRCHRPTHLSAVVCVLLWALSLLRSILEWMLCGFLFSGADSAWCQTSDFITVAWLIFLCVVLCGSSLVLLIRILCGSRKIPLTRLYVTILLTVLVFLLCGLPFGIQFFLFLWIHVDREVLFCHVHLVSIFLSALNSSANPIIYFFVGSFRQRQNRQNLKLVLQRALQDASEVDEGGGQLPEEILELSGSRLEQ
# RGS4 block – inhibitors of human RGS4; HEK293 M3R/RGS4 inducible, Fluo-4 calcium flux; hits give high values; triggered by carbachol at its EC20; 310,000 compounds, 0.45% hits; B-score at 10 µM; P49798;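 active means B-score, a plate-corrected calcium signal, over three deviations above library mean, with baseline fluorescence within five deviations of library mean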;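 further: RGS4 expression induced by doxycycline in cells with stable M3 receptor; B-score is computed from the integrated fluorescence ratio over baseline after carbachol; higher B-score means a larger calcium signal and so more RGS4 inhibition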
# Target sequence (P49798 whole entry, looked up): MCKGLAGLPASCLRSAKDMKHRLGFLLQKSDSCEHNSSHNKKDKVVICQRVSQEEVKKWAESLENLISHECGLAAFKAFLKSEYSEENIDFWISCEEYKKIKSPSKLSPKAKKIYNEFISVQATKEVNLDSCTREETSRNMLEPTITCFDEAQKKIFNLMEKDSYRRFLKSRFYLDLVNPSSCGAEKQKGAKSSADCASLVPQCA
# MrgX1 PAM – allosterically activates human MrgX1 receptor signaling | AID 588675 | 310,000 compounds, 0.63% hits | Q96LB2 | MrgX1-HEK293, Fluo-4 calcium flux, FDSS; hits give high values | B-score at 10 µM;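 active means plate-corrected calcium response at least 3 library SD above typical, normal starting fluorescence, not activating the receptor alone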;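 further: compound read alongside a low EC10 to EC30 dose of BAM8-22 agonist; peak minus trough fluorescence over baseline measured at the second addition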
# MrgX1 ag – activates human MrgX1 receptor signaling; Q96LB2; MrgX1-HEK293 cells, Fluo-4 calcium fluorescence, agonist mode; hits give high values; B-score at 10 µM; 310,000 compounds, 0.44% hits; AID 588627;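 active means calcium response B-score plate-corrected fluorescence ratio at least 3 library SD, with starting fluorescence B-score inside 5 SD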
#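 times = overnight plating, then 30 min 37 °C plus 30 min room-temperature dye loading | assay system = stable human MrgX1 HEK293 cell line | input = fifteen thousand cells per well | signal = kinetic calcium dye fluorescence, Fluo-4 NW | dosing = compound delivered in addition one of three | read-out = B-scored fluorescence response ratio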
# RGS4 act – potentiators or activators of RGS4 | 310,000 compounds, 0.92% hits | HEK293 M3R/inducible RGS4, carbachol calcium flux Fluo4; hits give low values | B-score at 10 µM;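 active means B-score of the integrated calcium signal more than 4 SD below the library mean, with starting fluorescence not abnormally high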;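 further: negative B-score means reduced calcium response which marks RGS4 activation or potentiation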
#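 test system = HEK293 cells with stable M3R and inducible RGS4 | schedule = recording 10 s baseline at 1 Hz, 100 s post-agonist | technique = Fluo4-AM (2 µM) calcium-flux fluorescence, kinetic read | measure = Agonist-evoked peak-minus-minimum fluorescence over baseline, integrated ratio, B score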
# Numbers without * were called inactive; i = inactive; . = no result given.
SMILES,MrgX1 antagonist,RGS4 block,MrgX1 PAM,MrgX1 ag,RGS4 act
Cc1ccc(NC(=O)/C=C/C(=O)O)c([N+](=O)[O-])c1,i,i,i,i,i
COc1cc(C(O)CO)ccc1O (stereo unspecified),i,.,i,i,.
O=C(Nc1ccccc1F)Nc1cc(S(=O)(=O)N2CCOCC2)ccc1N1CCCC1,i,i,i,i,i
O=C(NCC(=O)N1CCN(C(=O)c2ccco2)CC1)c1ccc(Br)cc1,i,i,i,i,i
Cn1c(CNC(=O)c2ccc3c(c2)OCO3)nnc1SCC(=O)Nc1ccc(F)cc1,i,i,i,i,i
Cc1cc(C(=O)N/N=C/c2c(C)nn(-c3ccccc3)c2C)c(C)o1,i,i,i,i,i
Cc1ccc2nc(-c3ccc(N4C(=O)CC(N5CCC(C(N)=O)CC5)C4=O)cc3)sc2c1 (stereo unspecified),i,i,i,i,i
CC(/C=N/n1c(-c2ccccc2)n[nH]c1=S)=C\c1ccco1,i,i,i,i,-7.2*
Cc1ccc(CCN2CC(C(=O)NCCCOC(C)C)CC2=O)cc1 (stereo unspecified),-4.5*,i,i,i,i
COc1cccc2c1OCC(C(=O)OCc1cccnc1)=C2,i,i,i,29*,i
CCS(=O)(=O)c1nc(S(=O)(=O)c2ccc(C)cc2)c(N2CCC3(CC2)OCCO3)s1,i,i,i,i,i
CCOC(=O)c1cnc(SC)nc1Oc1cccc(NS(=O)(=O)c2ccccc2)c1,i,i,i,i,i
CCOc1ccc2[nH]c(=O)c(CN(Cc3nnnn3Cc3ccco3)C3CCCCC3)cc2c1,i,i,i,27*,i
O=S(=O)(Cc1ccccc1)N=Nc1c(O)[nH]c2ccc(Br)cc12,i,i,10*,i,i
CCCN(CC(=O)Nc1ccccc1OC)C(=O)c1cccc(S(=O)(=O)NCc2ccccc2)c1,-6.1*,i,i,i,i
O=C(COc1ccccc1)Nc1nnc(-c2ccc(F)cc2)o1,i,i,i,i,i
COc1ccc(C(C)=O)cc1COC(=O)c1cc(=O)c2ccccc2o1,i,i,i,i,i
CC12CCC(C/C1=N/NC(=O)COc1ccccc1Cl)C2(C)C (stereo unspecified),i,i,i,i,i
C(=N\Nc1nc(-c2ccccc2)cs1)/c1ccco1,-6.7*,i,i,i,i
C=CCOc1ccc(C2OC34CCCCC3C(C#N)(C#N)C2(C#N)C(=N)O4)cc1 (stereo unspecified),i,i,i,27*,i
CCCNC(=O)CCCN1C(=O)c2ccccc2Sc2ncccc21,i,i,i,i,i
CCOC(=O)c1oc2ccc(CNCCO)c(Cl)c2c1C,i,i,i,i,i
Cc1cc2[nH]c3c(c[n+](C)c4ccccc34)c2cc1C,i,i,i,i,-7.1*
Cc1ccc(N(CCC#N)C(=O)COC(=O)c2ccccc2SCC(=O)N2CCCC2)cc1,i,i,i,i,i
COC(CSc1nc(N)c2c3c(sc2n1)CN(C)CC3)OC,i,i,i,i,i
SMILES,MrgX1 antagonist,RGS4 block,MrgX1 PAM,MrgX1 ag,RGS4 act
COc1ccc(OC)c(Nc2nc(N)nc(CSc3nnc(N)s3)n2)c1,i,i,i,i,i
Cc1ccc(NS(=O)(=O)c2cccc(C(=O)NNC(=O)c3cccn3C)c2)c(C)c1,-6.7*,i,i,i,i
CC(C)Oc1ccc(C(=O)NC2(C(F)(F)F)NC(=O)N(CCCc3ccccc3)C2=O)cc1 (stereo unspecified),i,i,i,i,-7.1*
CCCCCCN(C(=O)CCCCCN1C(=O)NC(c2ccc(-c3ccccc3)cc2)C(C(=O)OCc2ccccc2)=C1C)C(C(=O)NCCCC)c1ccccc1 (stereo unspecified),.,i,.,.,i
OC(c1ccccc1)(C1CCCCC1)C(CN1CCOCC1)c1ccccc1 (stereo unspecified),-8.2*,i,i,i,i
COc1cc(C)ccc1OCCOCCN(C)Cc1ccccc1,-6.5*,i,i,i,i
COc1ccc(NC(=O)/C=C/c2ccc(Br)o2)cn1,-7.2*,i,i,i,i
CCOC(=O)C1CCN(c2c(NCCN(CC)c3ccccc3)c(=O)c2=O)CC1,i,i,10*,i,i
Cc1ccc(-n2c(SCC(=O)N3CCOCC3)nnc2-c2ccncc2)cc1C,i,i,i,i,i
CCC1CCCCN1S(=O)(=O)c1ccc(C(=O)Nc2nnc(-c3ccccc3Cl)o2)cc1 (stereo unspecified),i,i,i,38*,i
CCOC(=O)c1c(CSc2ccc(CC)cc2)oc2ccc(O)c(CN(C)C)c12,-5.9*,i,i,i,i
COc1ccc(/C=C2\SC(=S)NC2=O)cc1OS(=O)(=O)c1ccc(NC(C)=O)cc1,.,i,.,.,i
C/C(=N\NC(=S)NCCc1ccccc1)c1ccc(Cl)cc1Cl,i,i,i,i,-9.1*
Cc1ccc(-n2nc3c(c2NC(=O)c2ccc4c(c2)OCO4)CS(=O)C3)c(C)c1 (stereo unspecified),i,i,i,i,i
C=CCn1c(Cc2ccccc2)nc2c(cnn2-c2ccccc2)c1=O,i,i,i,i,i
CC1CN(C(=O)COC(=O)c2cc(Cl)ccc2[N+](=O)[O-])CC(C)O1 (stereo unspecified),-4.8*,i,i,i,i
NC[C@H](O)c1ccc(O)c(O)c1,i,.,i,39*,.
COc1cc(/C=C/C(=O)NC(=O)c2ccccc2O)ccc1O,i,i,12*,i,i
COc1cc(Br)cc(/C=N/NC(=O)Cc2ccccc2)c1O,i,i,i,i,i
Nc1ncnc2c1ncn2[C@@H]1O[C@H](CO)[C@@H](O)[C@H]1O,i,i,i,26*,i
CCCCC(=O)N/N=C(\C)c1cccc(NC(=O)C2CC2)c1,-5.6*,i,i,i,i
O=C(NNC(=O)c1ccccc1[N+](=O)[O-])c1ccc(NC(=O)c2ccccc2)cc1,i,i,i,i,i
Nc1nc(Nc2ccccc2)nc(C(F)(F)F)n1,i,i,i,i,i
CCOC(=O)C1=C(c2ccccc2)NC(N)=NC1c1ccc(OCc2ccc(C(=O)OC)cc2)cc1 (stereo unspecified),i,i,i,i,-7*
CC(=O)c1ccc(OCc2cc(C(=O)N(C)CCOc3ccc(C)cc3)no2)cc1,i,i,i,i,i
CC1(c2nnc(-c3ccc(F)cc3)o2)CC(c2c(Cl)cccc2Cl)=NO1 (stereo unspecified),i,i,i,i,i
Cc1nc2cc(NC(=O)c3ccc(S(=O)(=O)N(C)c4ccccc4)cc3)ccc2o1,i,i,i,i,i
CN1/C(=C\C=C2/SC(=S)N(CC(=O)O)C2=O)C(C)(C)c2ccccc21,i,i,i,i,i

# Screening data: PubChem BioAssay, Johns Hopkins Ion Channel Center
